What is called IC50 is the midpoint of a concentration-inhibition curve.

Results on seven molecules are retold here after ChEMBL document CHEMBL1125355, “Novel non-cross resistant diaminoanthraquinones as potential chemotherapeutic agents” (J Med Chem, 1992).

Assay [1] deals with RPMI-8226. As to the kind of experiment: In vitro inhibition of tumor cell growth in the human myeloma 8226 system. It counts as functional, cell-based. In a few lines: (§1)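 Cells trypsinized, seeded at 7500 cells/well, attached overnight. Serially diluted agent added to quadruplicate cultures; 24 h at 37 °C, 5% CO2, with [3H]thymidine 0.5 μCi/well during the last 4 h. Incorporation counted by scintillation; percent of media-only control from mean CPM. IC50 by linear forecast on a percent control vs log concentration plot.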

Assay [2] relates to RPMI-8226. As to the kind of experiment: In vitro inhibition of tumor cell growth in the human myeloma 8226/ADR system. It counts as functional, cell-based. In a few lines:
as §1

In assay [3] the test system is MCF7. As to the kind of experiment: In vitro inhibition of tumor cell growth in the human mammary carcinoma MCF-7/ADR system. It is filed as functional, cell-based. In a few lines:
as §1

The subject of assay [4] is MCF7. As to the kind of experiment: In vitro inhibition of tumor cell growth in the human mammary tumor MCF-7 system. It counts as functional, cell-based. Put shortly: as §1
The species entered for assay [5] is Homo sapiens. Description: Tumor-specific activity against human gastric tumor type at 0.5 ug/mL concentration after 1 hr exposure time; Activity= no of responses/ no tested,1/1. It counts as functional, Stomach.
For assay [6], the species on record is Homo sapiens. Description: Tumor-specific activity against human gastric tumor type at 5 ug/mL concentration after 1 hr exposure time; Activity= no of responses/ no tested,1/1. It counts as functional, Stomach.
The species named for assay [7] is Homo sapiens. Description: Tumor-specific activity against human gastric tumor type at 50 ug/mL concentration after 1 hr exposure time; Activity= no of responses/ no tested,1/1. It counts as functional, Stomach.
The species named for assay [8] is Homo sapiens. Description: Tumor-specific activity against human breast tumor type at 0.5 ug/mL concentration after 1 hr exposure time; Activity= no of responses/ no tested,0/2. It counts as functional.
The species named for assay [9] is Homo sapiens. As to the kind of experiment: Tumor-specific activity against human breast tumor type at 5 ug/mL concentration after 1 hr exposure time; Activity= no of responses/ no tested,1/2. It counts as functional.
For assay [10], the species on record is Homo sapiens. Description: Tumor-specific activity against human breast tumor type at 50 ug/mL concentration after 1 hr exposure time; Activity= no of responses/ no tested,1/2. It counts as functional.
The species named for assay [11] is Homo sapiens. As to the kind of experiment: Tumor-specific activity against human ovary tumor type at 0.5 ug/mL concentration after 1 hr exposure time; Activity= no of responses/ no tested,2/2. It is filed as functional, Female gonad.
For assay [12], the species on record is Homo sapiens. Description: Tumor-specific activity against human ovary tumor type at 5 ug/mL concentration after 1 h exposure time; Activity= no of responses/ no tested,2/2. It is filed as functional, Female gonad.
Assay [13] is filed under the species Homo sapiens. As to the kind of experiment: Tumor-specific activity against human ovary tumor type at 50 ug/mL concentration after 1 hr exposure time; Activity= no of responses/ no tested,2/2. It is filed as functional, Female gonad.
Assay [14] is filed under the species Homo sapiens. Description: Tumor-specific activity against human colon tumor type at 5 ug/mL concentration after 1 hr exposure time; Activity= no of responses/ no tested,4/5. It is filed as functional.
For assay [15], the species on record is Homo sapiens. As to the kind of experiment: Tumor-specific activity against human colon tumor type at 50 ug/mL concentration after 1 hr exposure time; Activity= no of responses/ no tested,4/5. It is filed as functional.
The species entered for assay [16] is Homo sapiens. As to the kind of experiment: Tumor-specific activity against human total tumor type at 0.5 ug/mL concentration after 1 hr exposure time; Activity= no of responses/ no tested,4/10. It counts as functional.
The species named for assay [17] is Homo sapiens. Description: Tumor-specific activity against human total tumor type at 5 ug/mL concentration after 1 hr exposure time; Activity= no of responses/ no tested,8/10. It is filed as functional.
Assay [18] is filed under the species Homo sapiens. Description: Tumor-specific activity against human colon tumor type at 0.5 ug/mL concentration after 1 hr exposure time; Activity= no of responses/ no tested,[…]. It is filed as functional.
Assay [19] is filed under the species Homo sapiens. Description: Tumor-specific activity against human total tumor type at 50 ug/mL concentration after 1 hr exposure time; Activity= no of responses/ no tested,8/10. It counts as functional.
For assay [20], the species on record is Homo sapiens. Description: Compound was tested in vitro for activity in a human tumor cloning system at 0.5 ug/mL concentration after 1 hr exposure time. It counts as functional. Put shortly: (§2)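 Human tumor cloning assay on single-cell suspensions from patient solid tumors and effusions. Cells were exposed for 1 h at 37 °C in McCoy's 5A with 10% heat-inactivated FCS, washed twice, then plated at 5×10^5 cells/mL in 0.3% agar CMRL 1066 over a feeder layer. Colonies (>50 cells) were counted around day 14. A run was evaluable with ≥20 control colonies and under 30% survival with 200 μg/mL vanadate.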

Assay [21] is filed under the species Homo sapiens. As to the kind of experiment: Compound was tested in vitro for activity in a human tumor cloning system at 0.5 ug/mL concentration after continuous exposure time. It is filed as functional. Put shortly: (§3)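 Human tumor cloning assay on single-cell suspensions from patient solid tumors and effusions. Drug from DMSO stock was mixed into 0.3% agar CMRL 1066 with the cells, at 5×10^5 cells/mL over a feeder layer, and left for continuous exposure. Colonies (>50 cells) were counted around day 14 by inverted microscope. A run was evaluable with ≥20 control colonies and under 30% survival with 200 μg/mL vanadate.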

Assay [22] is filed under the species Homo sapiens. Description: Compound was tested in vitro for activity in a human tumor cloning system at 5 ug/mL concentration after 1 hr exposure time. It is filed as functional. Put shortly: as §2
The species entered for assay [23] is Homo sapiens. As to the kind of experiment: Compound was tested in vitro for activity in a human tumor cloning system at 5 ug/mL concentration after continuous exposure time. It counts as functional. In a few lines:
as §3

The species named for assay [24] is Homo sapiens. Description: Compound was tested in vitro for activity in a human tumor cloning system at 50 ug/mL concentration after 1 hr exposure time. It counts as functional. In a few lines:
as §2

For assay [25], the species on record is Homo sapiens. As to the kind of experiment: Compound was tested in vitro for activity in a human tumor cloning system at 50 ug/mL concentration after continuous exposure time. It is filed as functional. In a few lines:
as §3

Assay [26] is filed under the species Homo sapiens. As to the kind of experiment: Tumor-specific activity against human gastric tumor type at 0.5 ug/mL concentration after 1 hr exposure time; Activity= no of responses/ no tested, 1/1. It counts as functional, Stomach.
For assay [27], the species on record is Homo sapiens. As to the kind of experiment: Tumor-specific activity against human gastric tumor type at 5 ug/mL concentration after 1 hr exposure time; Activity= no of responses/ no tested, 2/2. It counts as functional, Stomach.
The species named for assay [28] is Homo sapiens. As to the kind of experiment: Tumor-specific activity against human gastric tumor type at 50 ug/mL concentration after 1 hr exposure time; Activity= no of responses/ no tested, 1/1. It is filed as functional, Stomach.
The species named for assay [29] is Homo sapiens. As to the kind of experiment: Tumor-specific activity against human breast tumor type at 0.5 ug/mL concentration after 1 hr exposure time; Activity= no of responses/ no tested, 0/1. It counts as functional.
For assay [30], the species on record is Homo sapiens. Description: Tumor-specific activity against human breast tumor type at 5 ug/mL concentration after 1 hr exposure time; Activity= no of responses/ no tested, […]. It counts as functional.
The species named for assay [31] is Homo sapiens. Description: Tumor-specific activity against human breast tumor type at 50 ug/mL concentration after 1 hr exposure time; Activity= no of responses/ no tested, […]. It counts as functional.
The species named for assay [32] is Homo sapiens. Description: Tumor-specific activity against human lung, non-small cell tumor type at 0.5 ug/mL concentration after 1 hr exposure time; Activity= no of responses/ no of evaluable, 0/1. It counts as functional.
The species entered for assay [33] is Homo sapiens. Description: Tumor-specific activity against human ovary tumor type at 0.5 ug/mL concentration after 1 hr exposure time; Activity= no of responses/ no tested, 1/2. It is filed as functional, Female gonad.
The species entered for assay [34] is Homo sapiens. As to the kind of experiment: Tumor-specific activity against human ovary tumor type at 5 ug/mL concentration after 1 hr exposure time; Activity= no of responses/ no tested, 1/1. It is filed as functional, Female gonad.
The species named for assay [35] is Homo sapiens. Description: Tumor-specific activity against human ovary tumor type at 50 ug/mL concentration after 1 hr exposure time; Activity= no of responses/ no tested, 1/1. It counts as functional, Female gonad.
For assay [36], the species on record is Homo sapiens. As to the kind of experiment: Tumor-specific activity against human total tumor type at 0.5 ug/mL concentration after 1 hr exposure time; Activity= no of responses/ no tested, 2/5. It is filed as functional.
For assay [37], the species on record is Homo sapiens. Description: Tumor-specific activity against human total tumor type at 50 ug/mL concentration after 1 h exposure time; Activity= no of responses/ no tested, 5/5. It is filed as functional.
The species entered for assay [38] is Homo sapiens. Description: Tumor-specific activity against human lung, non-small cell tumor type at 50 ug/mL concentration after 1 hr exposure time; Activity= no of responses/ no of evaluable, […]. It counts as functional.
The species named for assay [39] is Homo sapiens. Description: Tumor-specific activity against human total tumor type at 5 ug/mL concentration after 1 hr exposure time; Activity= no of responses/ no tested, 4/5.

For the molecule `O=C1c2ccccc2C(=O)c2c(NCC(O)CNCc3ccccc3)ccc(NCC(O)CCl)c21` (centres undefined), the IC50 was 11100 nM in assay [1], 14300 nM in assay [2], 12400 nM in assay [3] and 8200 nM in assay [4].
Consider `CCN(CC)CC(O)CNc1ccc(NCC2CO2)c2c1C(=O)c1ccccc1C2=O.O=C(O)/C=C/C(=O)O` (centres undefined), for which the IC50 in assay [1] came to 10 nM; in assay [2], 9 nM; in [3], 20 nM; in assay [4] it was 40 nM. Besides, the Activity in assay [5] turned out to be 1; in [6], 1; in assay [7] it was 1; in assay [8] it was 0; in assay [9], 1; in assay [10] it was 1. For the same molecule, the Activity in assay [11] came out at 2; in assay [12] it was 2; in [13] it was 2; in assay [14] it was 4; in [15], 4; in assay [16], 4. The Activity was found to be 8 in [17], 1 in assay [18] and 8 in assay [19]. Also, the % responders at 0.5 µg/mL in [20] worked out at 40%; in assay [21], 89%. In addition, the % responders at 5 µg/mL in [22] was 80%; in assay [23], 89%. For the same molecule, the results for the % responders at 50 µg/mL in assay [24] and in assay [25] were 80% and 100%, respectively.
Turning to `COc1cccc2c1C(=O)c1c(O)c3c(c(O)c1C2=O)C[C@@](O)(C(=O)CO)C[C@@H]3O[C@H]1C[C@H](N)[C@H](O)[C@H](C)O1` [DOXORUBICIN], the IC50 in assay [1] turned out to be 33 nM; in [2], 560 nM.
Consider `CCN(CC)CC(O)CNc1ccc(N)c2c1C(=O)c1ccccc1C2=O` (centres undefined), for which, in assay [4], the IC50 turned out to be 6000 nM.
Turning to `O=C1c2c(O)ccc(O)c2C(=O)c2c(NCCNCCO)ccc(NCCNCCO)c21` [MITOXANTRONE], the IC50 is 30 nM in assay [1], 180 nM in assay [2], 4000 nM in assay [3] and 5 nM in [4].
As for `CCCNCC(O)CNc1ccc(NCC(O)CCl)c2c1C(=O)c1ccccc1C2=O` (centres undefined), the IC50 in assay [1] was determined as 9600 nM; in assay [2], 12500 nM; in assay [3], 8700 nM; in assay [4] it was 3450 nM.
On to `CCN(CC)CC(O)CNc1ccc(NCC(O)CCl)c2c1C(=O)c1ccccc1C2=O` (centres undefined), for which the IC50 in [1] came to 210 nM; in assay [2] it was 70 nM; in assay [3], 720 nM; in assay [4], 430 nM. Moreover, the Activity came to 1 in [26]; 1 in assay [27]; 1 in assay [28]; 0 in assay [29]; 0 in [30]; 1 in assay [31]. In addition, the Activity in assay [32] was found to be 0; in assay [33], 1; in assay [34], 2; in assay [35], 2; in assay [36], 2; in [37], 5. For the same molecule, the Activity amounted to 1 in [38] and 4 in assay [39]. Moreover, the % responders at 0.5 µg/mL was found to be 40% in assay [20] and 50% in assay [21]. The % responders at 5 µg/mL is 80% in assay [22] and 100% in assay [23]. The % responders at 50 µg/mL in [24] and in [25] was 100% each time.
